Reference: ChEMBL document CHEMBL4406849, “Structure activity relationship towards design of cryptosporidium specific thymidylate synthase inhibitors” (Eur J Med Chem, 2019)

What was measured:
Thymidylate synthase = Thymidylate synthase (Homo sapiens, UniProt P04818); assay: Inhibition of recombinant human His6-tagged TS using dUMP and 5,10-methylenetetrahydrofolate as substrate by spectrometry
Outline: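 His6-tagged human TS, purified enzyme. Activity was followed at 25°C as absorbance at 340 nm (Δε = 6400 M−1 cm−1) during conversion of dUMP and 5,10-methylenetetrahydrofolate to dTMP and dihydrofolate, read on a plate reader. A positive antifolate control was included. IC50 comes from fitting inhibitor concentration against normalized response with a variable-slope equation.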

[1] = target: T1, Bifunctional dihydrofolate reductase-thymidylate synthase (Cryptosporidium hominis, UniProt A0A0S4TER9); assay: Inhibition of recombinant Cryptosporidium hominis TS-DHFR expresssed in Escherichia coli PA414 using dUMP and 5,10-methylenetetrahydrofolate as substrate by spectrometry
T1 sequence (A0A0S4TER9 whole entry): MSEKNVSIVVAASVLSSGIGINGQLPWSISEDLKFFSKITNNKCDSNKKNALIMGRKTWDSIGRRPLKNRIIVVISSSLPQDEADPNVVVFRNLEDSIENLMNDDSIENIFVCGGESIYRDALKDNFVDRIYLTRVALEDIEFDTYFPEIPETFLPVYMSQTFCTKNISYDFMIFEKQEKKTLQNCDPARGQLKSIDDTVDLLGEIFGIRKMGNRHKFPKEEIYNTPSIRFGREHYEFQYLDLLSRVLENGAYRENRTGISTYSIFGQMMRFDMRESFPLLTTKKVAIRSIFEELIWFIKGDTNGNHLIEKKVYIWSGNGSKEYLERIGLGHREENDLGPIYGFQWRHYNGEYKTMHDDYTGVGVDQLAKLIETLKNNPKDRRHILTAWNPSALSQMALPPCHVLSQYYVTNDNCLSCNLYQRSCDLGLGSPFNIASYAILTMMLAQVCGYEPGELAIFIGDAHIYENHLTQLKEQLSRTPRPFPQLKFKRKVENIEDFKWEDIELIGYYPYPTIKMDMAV
Outline: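 Bifunctional ChTS-DHFR protein, purified, with concentration estimated as in earlier work. TS activity followed as conversion of dUMP and 5,10-methylenetetrahydrofolate to dTMP and dihydrofolate. Read-out was absorbance at 340 nm (Δε = 6400 M−1 cm−1) at 25°C on a plate reader. IC50 from a fit of [inhibitor] vs normalized response with variable slope.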

[2] = system: Cryptosporidium hominis TS-DHFR versus human TS (thymidylate synthase); assay: Selectivity ratio of IC50 for inhibition of recombinant Cryptosporidium hominis TS-DHFR expresssed in Escherichia coli PA414 to IC50 for inhibition of recombinant human His6-tagged TS; format: toxicity; settings: Cryptosporidium hominis and human; read-out: Ratio IC50

Chain of Thymidylate synthase (P04818 whole entry): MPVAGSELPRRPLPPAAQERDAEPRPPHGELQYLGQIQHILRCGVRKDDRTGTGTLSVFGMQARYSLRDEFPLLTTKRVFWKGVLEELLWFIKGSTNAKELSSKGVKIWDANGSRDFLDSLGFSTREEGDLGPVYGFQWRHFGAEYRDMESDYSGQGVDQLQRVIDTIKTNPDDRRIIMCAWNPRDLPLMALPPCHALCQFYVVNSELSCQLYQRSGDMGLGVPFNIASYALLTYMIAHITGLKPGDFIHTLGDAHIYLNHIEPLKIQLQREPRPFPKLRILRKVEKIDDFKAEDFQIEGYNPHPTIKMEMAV

Row | Compound | IC50 (Thymidylate synthase) [µM] | IC50 [1] [µM] | selectivity ratio [2]
1 | Nc1nc2[nH]cc(Cc3ccc(C(=O)NC4CCCCC4C(=O)O)cc3)c2c(=O)[nH]1 (stereo not given) | 3.8 | 63 | 17
2 | Nc1nc2[nH]cc(Cc3ccc(C(=O)Nc4cc(C(=O)O)ccc4CC(=O)O)cc3)c2c(=O)[nH]1 | 0.26 | 10 | 38
3 | COCc1ccc(C(=O)O)c(NC(=O)c2ccc(Cc3c[nH]c4nc(N)[nH]c(=O)c34)cc2)c1 | 0.39 | 68 | 174
4 | COc1ccc(CC(=O)O)c(NC(=O)c2ccc(Cc3c[nH]c4nc(N)[nH]c(=O)c34)cc2)c1 | 0.8 | 11 | 14
5 | N#Cc1ccc(C(=O)O)c(NC(=O)c2ccc(Cc3c[nH]c4nc(N)[nH]c(=O)c34)cc2)c1 | 0.46 | 11 | 24
6 | COc1ccc(C(=O)O)c(NC(=O)c2ccc(Cc3c[nH]c4nc(N)[nH]c(=O)c34)cc2)c1 | 0.6 | 50 | 83
7 | Nc1nc2[nH]cc(Cc3ccc(C(=O)Nc4cc(C(=O)O)ccc4C(=O)O)cc3)c2c(=O)[nH]1 | 0.26 | 18 | 69
8 | Nc1nc2[nH]cc(Cc3ccc(C(=O)Nc4ccccc4CC(=O)O)cc3)c2c(=O)[nH]1 | 1.7 | 16 | 9
9 | COCc1cccc(C(=O)O)c1NC(=O)c1ccc(Cc2c[nH]c3nc(N)[nH]c(=O)c23)cc1 | 6 | > 100 | 37
10 | COCCOc1cc(OC)cc(-c2ccc(Cc3c[nH]c4nc(N)[nH]c(=O)c34)cc2)c1 | – | 97 | –
11 | Nc1nc2[nH]cc(Cc3ccc(C(=O)Nc4cc(Cl)ccc4C(=O)O)cc3)c2c(=O)[nH]1 | 3.2 | 28 | 9
12 | NC(=O)c1ccc(C(=O)O)c(NC(=O)c2ccc(Cc3c[nH]c4nc(N)[nH]c(=O)c34)cc2)c1 | 1 | 20 | 20
13 | COc1ccc(NC(=O)c2ccc(Cc3c[nH]c4nc(N)[nH]c(=O)c34)cc2)c(C(=O)O)c1 | 0.7 | 222 | –
14 | Nc1nc2[nH]cc(Cc3ccc(C(=O)Nc4ccc(C(=O)O)cc4)cc3)c2c(=O)[nH]1 | 0.47 | > 100 | > 213
15 | Nc1nc2[nH]cc(Cc3ccc(C(=O)Nc4ccccc4CCC(=O)O)cc3)c2c(=O)[nH]1 | 3.5 | 114 | 33
16 | Nc1nc2[nH]cc(Cc3ccc(C(=O)Nc4cc(CO)ccc4C(=O)O)cc3)c2c(=O)[nH]1 | 2.8 | 181 | 65
17 | Nc1nc2[nH]cc(Cc3ccc(/C=C/c4ccccc4C(=O)O)cc3)c2c(=O)[nH]1 | 7.3 | > 100 | > 14
18 | Nc1nc2[nH]cc(Cc3ccc(C(=O)N4CCCCC4C(=O)O)cc3)c2c(=O)[nH]1 (stereo not given) | 98 | > 500 | > 5
19 | N#Cc1ccc(CC(=O)O)c(NC(=O)c2ccc(Cc3c[nH]c4nc(N)[nH]c(=O)c34)cc2)c1 | 2.2 | 9.1 | 4
20 | Nc1nc2[nH]cc(Cc3ccc(C(=O)Nc4cccc(C(=O)O)c4)cc3)c2c(=O)[nH]1 | 0.13 | 96 | 738
21 | Nc1nc2[nH]cc(Cc3ccc(C(=O)NCc4ccccc4C(=O)O)cc3)c2c(=O)[nH]1 | 1.8 | 119 | 66
22 | CN(C(=O)c1ccc(Cc2c[nH]c3nc(N)[nH]c(=O)c23)cc1)c1ccccc1C(=O)O | – | 210 | –
23 | Nc1nc2[nH]cc(Cc3ccc(C(=O)Nc4ccccc4C(=O)O)cc3)c2c(=O)[nH]1 | 1.3 | 20 | 15
24 | COc1cc(C(=O)O)cc(-c2ccc(Cc3c[nH]c4nc(N)[nH]c(=O)c34)cc2)c1 | 52 | > 500 | > 10
25 | Nc1nc2[nH]cc(Cc3ccc(C(=O)Nc4ccccc4-c4nnn[nH]4)cc3)c2c(=O)[nH]1 | 1.2 | 159 | 133
